Screens deposited in PubChem by several laboratories.
Shown are actives, neighbours in structure and some others; about 1.6% of the full set was active somewhere.
TDP2 absorb: human TDP2 enzyme inhibitors, primary screen, biochemical, epi absorbance, recombinant enzyme | Tyrosyl-DNA phosphodiesterase 2 (Homo sapiens), O95551 | T5PNP hydrolysis, p-nitrophenol absorbance 415 nm | inhibition, % at 12.8 µM | hit rate 0.34% among 370,000;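 active = inhibition above the mean of all tested compounds plus 3 SD, set per campaign, cut at about 25% in these data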;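 also: 0% = DMSO with enzyme and 100% = buffer with substrate but no TDP2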
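Assay system: Recombinant human TDP2 | Quantity: 120 nM TDP2 per well | Incubation: 2 h at 37 °C | Signal: Epi absorbance | Evaluation: Percent inhibition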
JMJD2C inh: inhibitors of GASC-1 histone demethylase, primary screen, biochemical, fluorescence, DELFIA europium; hit rate 0.069% among 330,000; inhibition, % at 2.35 µM; GST-JMJD2C(1-420) H3K9me3 demethylation; Lysine-specific demethylase 4C (Homo sapiens), Q9H3R0;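 active = more than half of a compound's replicate wells show inhibition beyond 50%, single wells judged on their own value; inconclusive = some, but no more than half, of replicates pass 50% inhibition; inactive = no replicate passes 50% inhibition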;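 also: signal counts dimethyl H3K9 product captured on neutravidin plate; 0% = median of DMSO wells and 100% = 0.3 times that DMSO median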
PAD4 inh: human PAD4 inhibitors, primary screen, biochemical, fluorescence polarization, 1536-well format | hit rate 0.41% among 330,000 | Protein-arginine deiminase type-4 (Homo sapiens), Q9UM07 | recombinant PAD4, RCA probe fluorescence polarization | inhibition, % at 6.36 µM;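 active = percent inhibition above a cutoff equal to the mean of all tested compounds plus 3 SD, cut at about 15% in these data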;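 also: 0% = PAD4 with RCA probe and DMSO and 100% = probe without PAD4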
Apaf1 inhib: inhibitors of human Apaf-1 apoptosome, primary screen, biochemical, DEVD-Rh110 fluorescence, uHTS | Apoptotic protease-activating factor 1 (Homo sapiens), O14727 | reconstituted apoptosome caspase-3 activity | inhibition, % at 20 µM | hit rate 0.71% among 330,000 | AID 489030, 2010; active = inhibition of at least 40% at 20 µM;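 also: plate controls were DMSO wells for no effect and DEVD-CHO caspase inhibitor wells for full effect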
Target sequence (O14727 whole entry, looked up): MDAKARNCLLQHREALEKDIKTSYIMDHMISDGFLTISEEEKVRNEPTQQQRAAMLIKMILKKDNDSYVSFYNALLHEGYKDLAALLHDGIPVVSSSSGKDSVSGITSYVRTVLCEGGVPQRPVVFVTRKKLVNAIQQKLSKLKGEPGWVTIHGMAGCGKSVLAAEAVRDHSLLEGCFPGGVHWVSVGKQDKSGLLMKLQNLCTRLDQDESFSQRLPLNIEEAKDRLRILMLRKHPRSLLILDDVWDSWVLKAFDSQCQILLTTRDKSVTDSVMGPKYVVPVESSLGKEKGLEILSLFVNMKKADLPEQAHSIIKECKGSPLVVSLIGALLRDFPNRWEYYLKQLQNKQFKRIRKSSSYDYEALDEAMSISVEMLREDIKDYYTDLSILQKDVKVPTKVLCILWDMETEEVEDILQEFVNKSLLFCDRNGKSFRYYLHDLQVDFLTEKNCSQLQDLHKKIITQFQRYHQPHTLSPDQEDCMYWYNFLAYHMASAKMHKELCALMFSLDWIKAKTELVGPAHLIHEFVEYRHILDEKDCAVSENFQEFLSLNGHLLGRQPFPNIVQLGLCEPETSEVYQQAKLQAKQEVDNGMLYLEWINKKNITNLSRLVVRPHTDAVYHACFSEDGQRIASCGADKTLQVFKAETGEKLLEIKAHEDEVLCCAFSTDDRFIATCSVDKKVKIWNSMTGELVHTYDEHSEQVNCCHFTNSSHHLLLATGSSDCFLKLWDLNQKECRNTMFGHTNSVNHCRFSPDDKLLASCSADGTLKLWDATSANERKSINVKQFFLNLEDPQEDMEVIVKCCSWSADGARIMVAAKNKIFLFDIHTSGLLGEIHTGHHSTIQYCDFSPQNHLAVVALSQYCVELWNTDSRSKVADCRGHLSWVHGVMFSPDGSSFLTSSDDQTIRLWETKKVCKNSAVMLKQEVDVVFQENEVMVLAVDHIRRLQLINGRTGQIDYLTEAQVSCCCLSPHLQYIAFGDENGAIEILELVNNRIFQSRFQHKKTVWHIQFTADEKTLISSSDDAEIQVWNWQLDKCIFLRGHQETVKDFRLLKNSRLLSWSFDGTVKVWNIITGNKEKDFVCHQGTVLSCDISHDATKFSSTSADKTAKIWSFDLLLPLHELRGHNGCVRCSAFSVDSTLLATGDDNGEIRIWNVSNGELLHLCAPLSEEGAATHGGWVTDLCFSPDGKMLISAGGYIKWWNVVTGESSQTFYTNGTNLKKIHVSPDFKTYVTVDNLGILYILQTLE
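Material: biochemical Apaf-1 apoptosome reconstitution. Medium: Hepes buffer, pH 7.5. Also added: cytochrome c activation, bis-DEVD rhodamine 110 substrate. Timing: 30 min compound preincubation, 50 min activation, room temperature. Measured by: rhodamine 110 fluorescence at Ex 480/Em 540 nm.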
GSTO1 inh: inhibitors of recombinant GSTO1, primary screen, counter-screen for RBBP9 inhibitor project, biochemical, fluorescence polarization; hit rate 1.1% among 300,000; Glutathione S-transferase omega-1 (Homo sapiens), P78417; AID 1974, 2009; inhibition, % at 5.96 µM; activity-based probe fluorescence polarization;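 active = inhibition above the campaign mean inhibition plus 3 SD, cut at about 35% in these data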;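 also: 0% = GSTO1-1 with DMSO and 100% = wells lacking GSTO1-1 enzyme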
UBC9 SUMO inh: inhibitors of in vitro SUMOylation cascade, primary screen, biochemical, HTRF, uHTS; SUMO-conjugating enzyme UBC9 (Homo sapiens), P63279; HTRF SUMOylation assay, SAE1/SAE2 + UBC9; hit rate 0.36% among 290,000; inhibition, % at 35 µM; AID 2006, 2009; in the data active = inhibition above about 50%, passing the limit was not always enough; inconclusive = no clear call, values can overlap the other calls
Apaf-1 inh conf: Apaf-1 inhibitors, single-dose retest, confirmation, biochemical, fluorescence, DEVD-Rh110, 20 µM; shares compounds with Apaf1 inhib; reconstituted apoptosome, caspase-3 DEVD-Rh110 fluorescence; inhibition, % at 20 µM; hit rate 25% among 1,800;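 active = mean inhibition of at least 40% at 20 µM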;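 also: plate controls were DMSO wells for no effect and DEVD-CHO caspase inhibitor control wells for full effect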
Rh110 interf inh: Rh110 fluorescence interference by putative Apaf-1 inhibitors, confirmation, artefact control for Apaf-1 inhibitor project, biochemical, 20 µM. shares compounds with Apaf1 inhib. quenched caspase reaction. activation (fluorescence interference), % at 20 µM. 1,800 tested, under 10 active. AID 504615, 2011;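 active = signal rise of 40% or more at 20 µM, treated as a fluorescence artifact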
Fluor interf inh: fluorescence interference of Apaf-1 inhibitor hits, dose response, artefact control for Apaf-1 inhibitor project; IC50, µM; 460 tested, under 10 active; fluorescence interference counterscreen, Apaf-1 assay format; shares compounds with Apaf1 inhib; call rule not given here
An asterisk follows results filed as active; ? = inconclusive; . = no result shown; ! = a repeat was not active.

SMILES	TDP2 absorb	JMJD2C inh	PAD4 inh	Apaf1 inhib	GSTO1 inh	UBC9 SUMO inh	Apaf-1 inh conf	Rh110 interf inh	others
CCOc1ccc2nc(NC3=NC(c4ccc(OC)cc4)CC(=O)N3)nc(C)c2c1 (stereo not drawn)	-3.9	-7.8	-6.8	78.5*	-2.2	-7.6	69.7*	6.6	Fluor interf inh=>100
Cn1c(N)c(C(=O)COC(=O)COc2cc(Cl)c(Cl)cc2Cl)c(=O)n(C)c1=O	-4.8	-2.9	-0.6	7.7	.	.	.	.
O=C(OC12CCCN(C1)/C(=C/c1ccc(Cl)cc1)C2)c1ccccc1 (stereo not drawn)	-5.3	.	.	.	.	.	.	.
Fc1cccc(CNC2CCC23CCC(c2ccccc2)CC3)c1 (stereo not drawn)	-5.0	.	.	.	.	.	.	.
CCOC(=O)c1nn(-c2ccccc2C)c(=O)c2c(N)scc12	6.8	-1.1	-5.2	46.7*	16.3	10.1	12.4	-14.8
CN1CCN(CCCN2c3ccccc3Sc3ccc(Cl)cc32)CC1	-9.1	-36.8	-2.1	57.4*	-2.4	-14.6	13.9	6.1
COC(=O)C1=C(C)N(Cc2ccccc2)C(=NCC(C)C)N[C@H]1c1cccc(C(F)(F)F)c1	.	-0.1	-0.5	58.0*	.	.	12.8	3.8
C#CCOCCOCCOCCNc1nc(N2CCN(C(=O)C([C@@H](C)O)n3cc([C@@H](N)CCCCN)nn3)CC2)nc(N2CCN(C(=O)[C@H](CCCCN)n3cc([C@@H](N)CC(N)=O)nn3)CC2)n1 (stereo partly drawn)	2.8	7.8	2.6	51.1*	.	.	9.0	-2.1
Cc1cccc(NC(=O)CSCC(=O)N(C)Cc2ccc(Cl)c(Cl)c2)c1	-3.9	13.9	-5.1	62.6*	.	.	45.9*	12.2	Fluor interf inh=>100
COc1ccc2[nH]cc(C(C)c3c[nH]c4ccccc34)c2c1 (stereo not drawn)	-1.9	.	.	.	.	.	.	.
CCCCCCCCCCOC(=O)Cn1c(COc2cccc(C)c2)[n+](C)c2ccccc21	-13.9	9.6	0.7	79.4*	5.4	19.8	77.3*	33.5	Fluor interf inh=>100
Cc1ccc(NC(=S)Nc2cccc3cnccc23)c(C)c1	21.6	-13.6	-12.9	96.4*	2.2	97.4*	12.5	-0.2
CN(C)c1ccnc2c[cH-]cc12.[Fe].c1ccc(-[c-]2[c-](-c3ccccc3)[c-](-c3ccccc3)[c-](-c3ccccc3)[c-]2-c2ccccc2)cc1 (stereo not drawn)	-2.5	2.0	6.0	47.2*!	8.1	4.5	3.9	5.4
CC1(C)CC(=O)C=C(NCC(=O)O)C1	4.6	0.7	2.5	-7.8	0.3	4.8	.	.
CCCCCCCCCCOC(=O)Cn1c(COc2ccccc2C)[n+](C)c2ccccc21	.	7.9	0.0	80.8*	0.9	15.5	83.0*	24.7	Fluor interf inh=>100
c1ccc(-n2c(SCc3cccc4ccccc34)nnc2-c2ccccn2)cc1	-5.3	.	.	.	.	.	.	.
c1ccc(-c2sc3ccccc3c2-c2ccc(OCCN3CCCCC3)cc2)cc1	-8.5	-5.9	2.8	52.5*	.	.	5.5	9.1
CN(c1ccccc1)S(=O)(=O)c1cccc(C(=O)NCc2ccccc2CN2CCCC2)c1	0.3	-2.3	-8.9	52.0*	.	.	20.6	5.8
CCOC(=O)C1(C(=O)OCC)Cc2c([nH]c3ccccc23)[C@]2(N1)C(=O)N(C)c1ccc(Br)cc12	-13.9	.	.	.	.	.	.	.
c1ccc2c(-c3ccc(OCCN4CCCCC4)cc3)c(-c3ccsc3)sc2c1	-8.4	0.9	-4.9	59.1*	.	.	9.5	9.9
CC(C)(C)OC(=O)[C@H](Cc1ccccc1)NC(=O)c1nc[nH]c1C(=O)N[C@@H](CCCCN)C(=O)OC(C)(C)C	-7.5	-8.0	1.5	50.9*	.	.	9.6	6.8
Cc1ccc2nc(-c3ccc(N)cc3)sc2c1	-5.1	-8.1	-5.0	1.3	4.9	26.0	.	.
O=C(Nc1ccc2c(c1)CCC2)C1CCN(c2c3c(nc4ncnn24)CCC3)CC1	-4.0	-3.6	-0.2	-2.7	0.3	21.1	.	.
CC(C)(C)OC(=O)NCc1ccccc1/C=C/S(=O)(=O)NCCc1ccccc1	7.2	.	.	.	.	.	.	.
CCC[C@H]1[C@@H](NS(=O)(=O)c2ccccc2[N+](=O)[O-])CC[C@@]23CCCN2C(=O)CCC[C@@H]13	0.6	.	.	.	.	.	.	.
SMILES	TDP2 absorb	JMJD2C inh	PAD4 inh	Apaf1 inhib	GSTO1 inh	UBC9 SUMO inh	Apaf-1 inh conf	Rh110 interf inh	others
Cc1cc(C)cc(NC(=O)CCNS(=O)(=O)c2cc(Br)cnc2N)c1	0.0	3.1	-3.5	-1.2	3.5	.	.	.
CCCN(CC(=O)Nc1ccccc1C)C(=O)COc1ccc2c(c1)CCC2	4.2	-2.2	-0.3	60.0*	-3.0	-1.8	36.8	5.3
COC(=O)[C@]12C[C@H](CC(=O)N3CCN(C(=O)C4CC4)CC3)C(=O)N(Cc3cccc4ccccc34)C1=C[C@H](C1CCCC1)O[C@@H]2C	-2.9	.	.	.	.	.	.	.
Cc1[nH]n(-c2ccccc2)c(=O)c1C(=O)c1ccccc1	4.2	8.7	-4.9	61.0*	-5.6	3.9	18.2	9.5
COc1ccccc1N1CCN(C(c2cccs2)C(C)NS(=O)(=O)c2ccccc2)CC1 (stereo not drawn)	2.8	-3.1	-2.3	55.4*	-2.9	-14.4	46.4*	2.8	Fluor interf inh=>100
CN(C)CCCNC(=S)NCC(c1ccc(Cl)cc1Cl)c1c[nH]c2ccccc12 (stereo not drawn)	-7.6	-2.0	-0.6	41.2*	-2.6	4.4	25.9	12.5
CCOc1cccc(C(c2c(C)n(C)n(-c3ccccc3)c2=O)c2c(C)n(C)n(-c3ccccc3)c2=O)c1OC	3.3	-11.1	-4.7	6.7	-5.9	6.7	.	.
CC(C)N1CCCCC(NC(=O)c2c(F)cccc2F)C1=O (stereo not drawn)	-6.8	.	.	.	.	.	.	.
Cc1nn(-c2ccccc2)c(C)c1CN(C)C(=O)c1ccc(S(=O)(=O)NCc2ccco2)cc1	-13.0	.	-2.1	48.9*	.	.	13.7	2.3
CCOC(=O)c1cnc(-n2nc(C)cc2C)nc1NC1CCCCC1	-3.3	?	5.5	41.7*	0.7	0.9	19.4	-2.7
CN1CCc2c(sc(NC(=O)CS(=O)(=O)c3ccccc3)c2C(N)=O)C1	14.3	13.7	-2.6	-13.3	-0.9	.	.	.
